Assay outcomes as filed in PubChem BioAssay.
In the library only some 12% were active in any assay of this set; here they are far more common.
Wee1 degr inh – Wee1 degradation inhibitors, primary screen, cell-based, HeLa, Wee1K328M-luciferase, luminescence | Wee1-like protein kinase (Homo sapiens), P30291 | HeLa Luc-Wee1K328M stability; 100% = proteasome inhibitor MG132 effect | reporter increase, % at 5 µM | 220,000 tested, 1.2% active;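 active = activation above the mean of all tested compounds plus 3 SD, set per screening run, cut at about 8.8% in these data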;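 note: cells exposed to compound for 20 h before luminescence read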
Arbovirus inh – antivirals against arbovirus infection, primary screen, cell-based, full library, 10K replicate subset; arbovirus infection cell-based antiviral screen; inhibition, % at 10 µM; 200,000 tested, 0.37% active; AID 1251, 2008; in the data active = inhibition above about 30%
Rad51 HR inh – human RAD51 strand exchange inhibitors, primary screen, biochemical, fluorescence; DNA repair protein RAD51 homolog 1 (Homo sapiens), Q06609; hRad51 DNA strand exchange, fluorescence dequenching; inhibition, % at 10 µM; 200,000 tested, 0.085% active; AID 1385, 2008;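 active = inhibition above 40% at the single screening dose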
Target sequence (Q06609 whole entry, looked up): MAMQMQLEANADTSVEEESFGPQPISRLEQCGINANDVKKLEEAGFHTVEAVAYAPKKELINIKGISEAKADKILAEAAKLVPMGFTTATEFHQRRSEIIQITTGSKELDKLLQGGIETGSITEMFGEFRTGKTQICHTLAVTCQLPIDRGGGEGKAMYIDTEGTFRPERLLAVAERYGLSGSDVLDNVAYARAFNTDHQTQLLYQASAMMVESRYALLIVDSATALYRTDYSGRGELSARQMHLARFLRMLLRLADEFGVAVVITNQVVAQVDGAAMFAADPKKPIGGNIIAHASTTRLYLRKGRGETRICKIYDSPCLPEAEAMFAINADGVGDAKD
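Test system: preformed human Rad51 ssDNA filaments; also added: Donor/quencher-labelled 47-bp dsDNA substrate; doses: 10 µM final, single point; times: 37 °C 15-min filament assembly, 30-min compound preincubation, 15-min exchange; detection: FRET fluorescence dequenching, excitation 485 nm, emission 520 nm; read-out basis: Fluorescence-based percent inhibition, control- and blank-normalised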
CHOP inhibitor – inhibitors of CHOP promoter induction, primary screen, cell-based, unfolded protein response, luciferase reporter | CHO-K1 CHOP-promoter luciferase, tunicamycin-induced, 15-18 h | inhibition, % at 10 µM | 220,000 tested, 3.8% active | AID 2732, 2010;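 active = compounds that reduced the stress-induced luciferase reporter signal by more than about 70% of percent inhibition, limit read from the data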
Lmaj promast – Leishmania major promastigote growth inhibition, primary screen. Leishmania major promastigotes, resazurin fluorescence viability. 200,000 tested, 9% active. AID 1063, 2008. inhibition, % at 10 µM;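 note: promastigotes grown with compound for 44 hours at 28 °C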
PKD1 inh – inhibitors of human PKD1 kinase, biochemical, fluorescence polarization. Serine/threonine-protein kinase D1 (Homo sapiens), Q15139. PKD1 kinase fluorescence polarization assay. inhibition, % (test concentration not listed). 200,000 tested, 0.056% active. AID 797, 2007
L major 1uM – Leishmania major promastigote growth inhibition, confirmation, 1 µM repeat of primary hits; AID 1258, 2008; L. major promastigote growth, resazurin fluorescence, 48 h; 1,100 tested, 13% active; shares compounds with Lmaj promast; inhibition, % at 1 µM;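 active = inhibition above about 50% in both repeat tests, limit read from the data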
Of the large screens only hits and unclear results are named; the others gave an inactive call (follow-up assays come after a bar, where shown). Cut-off read from the data, not from the text of the source, unless noted: active = inhibition above about 50%; inactive = the rest.

CCOC(=O)c1ccc(N=c2sc(C(=O)OC)cc(=O)n2Cc2ccco2)cc1	Lmaj promast 100 | L major 1uM inactive
Cc1nn(-c2ccccc2)c(N)c1Sc1cccc([N+](=O)[O-])c1	Lmaj promast 52 (no result: Rad51 HR inh) | L major 1uM inactive
CCC(/C=C1\Sc2ccc(OC)cc2N1CCO)=C\c1sc2ccc(OC)cc2[n+]1CCO	Lmaj promast 100 (no result: Rad51 HR inh) | L major 1uM 100
O=C(Nc1cccnc1)c1ccccc1Oc1ccccc1	none
CN1CCC(C2(O)c3ccccc3CSc3sccc32)CC1 (stereo unspecified)	Lmaj promast 67 | L major 1uM inactive
Cc1ccc(S(=O)(=O)/N=C(\CCl)N2CCOCC2)cc1	Lmaj promast 87 (no result: Rad51 HR inh) | L major 1uM inactive
CC(C)(C)NC(=O)COc1ccc(CNCc2ccccn2)cc1	none
Fc1ccccc1N1CCN(Cc2nc(-c3ccc(Cl)cc3Cl)no2)CC1	Arbovirus inh 30.9
COc1cccc(OCCOCC(O)CN2CCN(Cc3ccc(Cl)cc3)CC2)c1 (stereo unspecified)	Lmaj promast 52
O=[N+]([O-])c1ccc2c(c1)c(-c1ccccc1)nc1nncn12	Lmaj promast 56 | L major 1uM inactive
CC12CCC(C(=O)N(CCCN3CCN(Cc4ccccc4)CC3)C1=O)C2(C)C (stereo unspecified)	Lmaj promast 95 (no result: Rad51 HR inh) | L major 1uM 68
Nc1nn(-c2ccccc2)c(N)c1N=Nc1ccc2c(c1)OCO2	Wee1 degr inh 9.8, Lmaj promast 87 | L major 1uM 79
O=C(c1cc2ccccc2o1)N1CCN(S(=O)(=O)c2cccs2)CC1	Lmaj promast 72 | L major 1uM inactive
CCN(CC)CCCN=Cc1c(O)n(-c2ccccc2C)c(=O)c2ccccc12	none (no result: Arbovirus inh, Lmaj promast, PKD1 inh)
CCn1c(SCC(=O)N2CCN(C(=O)c3ccco3)CC2)nnc1C(C)C	none (no result: Rad51 HR inh)
Cc1ccc(S(=O)(=O)c2c(C)nn(-c3ccccc3)c2OC(=O)c2ccc(Br)o2)cc1	Lmaj promast 53 | L major 1uM inactive
Cn1cnnc1SCC(=O)Nc1ccc(OC(F)F)cc1	none
c1ccc2c(c1)OC(CCCN1CCCCC1)c1ccccc1S2 (stereo unspecified)	Lmaj promast 100 | L major 1uM 95
COCCNC(=S)N/N=C1\CC(C)CC(C)(C)C1 (stereo unspecified)	none
O=C(/C=C/c1cn(CC(O)CN2CCCCC2)c2ccccc12)c1ccccc1 (stereo unspecified)	none (no result: Arbovirus inh, Lmaj promast, PKD1 inh)
COc1ccc(C(=O)/C(C#N)=N/Nc2cccc([N+](=O)[O-])c2)cc1	none
N=C1C(c2ccccc2)=C(O)CN1c1cccc2ccccc12	none
COc1cccc(-c2nc(NCc3ccco3)c3ccccc3n2)c1O	none (no result: Arbovirus inh, CHOP inhibitor)
N#CC1=C(c2ccccc2)/C(=C/c2ccccc2)OC1=O	CHOP inhibitor 108, Lmaj promast 92 | L major 1uM inactive
O=C1c2ccccc2CCCC12N=NCC2c1cccc2ccccc12 (stereo unspecified)	Lmaj promast 53 (no result: Rad51 HR inh) | L major 1uM inactive
NC(N)=N/N=C/c1ccc(OS(=O)(=O)c2ccccc2)cc1	Lmaj promast 88
COc1ccc(/C=C(\NC(=O)c2ccc(C)cc2)C(=O)Nc2c(C)n(C)n(-c3ccccc3)c2=O)cc1	none
CCOC(=O)c1ccc(NC(=S)N2CCSC2c2ccc(Cl)cc2)cc1 (stereo unspecified)	Lmaj promast 60 | L major 1uM inactive
Cc1cc(=O)oc2cc(OCC(=O)OCC(=O)N3CCC(C)CC3)ccc12	none
Cc1ccc(C2=NN(CCC(=O)NCc3ccc4c(c3)OCO4)C(=O)CC2)cc1	none
CC1=CC(C)(C)NC(=S)N1c1cccc2cc(S(=O)(=O)O)ccc12	none (no result: Arbovirus inh, Lmaj promast, PKD1 inh)
Cc1ccc(NC(=O)c2ccc(Br)o2)cc1S(=O)(=O)N(C)C	Lmaj promast 60 | L major 1uM inactive
Cc1ccc(C)c(C(=O)OCC(=O)Nc2ccc(N3CCOCC3)cc2)c1	none
Cc1ccccc1NC(=O)OCc1cccnc1Oc1ccc(Cl)cc1	none
COC(=O)CN1C(c2ccc(Cl)cc2)=Nc2ccc(Cl)cc2C1c1ccccc1 (stereo unspecified)	Lmaj promast 65 | L major 1uM inactive
CCC(C#CCN1CCCCC1)(CC)OCCC#N	Lmaj promast 65 (no result: Rad51 HR inh) | L major 1uM inactive
Nc1ccc(CSc2ccc(Cl)cc2)cc1	none
NCCc1nnc(SCc2ccccc2Cl)o1	none (no result: Arbovirus inh, Lmaj promast, PKD1 inh)
COc1ccc(CN(C(=S)Nc2ccccc2)C2CC(=O)N(c3ccc(Cl)cc3)C2=O)cc1 (stereo unspecified)	CHOP inhibitor 72, Lmaj promast 99 | L major 1uM inactive
Nc1nc(Nc2ccccc2)sc1C(=O)c1ccccc1	none (no result: Arbovirus inh, Lmaj promast, PKD1 inh)
Cc1n[nH]c(C)c1S(=O)(=O)N(CC(=O)NC1CCCC1)c1ccc(C(C)C)cc1	none
c1ccc(CCc2nn3c(Cc4ccccc4)nnc3s2)cc1	none
O=C(O)C(Cc1c[nH]c2ccccc12)N1C(=O)C2C3c4ccccc4C(c4ccccc43)[C@@H]2C1=O (stereo partly specified)	none (no result: Arbovirus inh, Rad51 HR inh, Lmaj promast, PKD1 inh)
CCC(C)(c1nnnn1-c1c(C)cccc1C)N(N=O)c1ccccc1Cl (stereo unspecified)	Lmaj promast 100 | L major 1uM 95
Cc1ccc(OCCCC(=O)Nc2nc3ccccc3[nH]2)cc1	none
O=[N+]([O-])c1cc(Cl)ccc1N1CCN(c2cccc(C(F)(F)F)c2)CC1	none
C=CCS(=O)(=O)c1nc2ccccc2s1	Lmaj promast 101 | L major 1uM inactive
O=C(O)c1ccccc1/C=N/N1CCN(C2c3ccccc3-c3ccccc32)CC1	none (no result: Rad51 HR inh)
O=S(=O)(CCSc1nc2ccccc2s1)c1nc2ccccc2s1	Lmaj promast 100 | L major 1uM 54
Cc1c(NC(=O)c2cccs2)c(=O)n(-c2ccccc2)n1C	none
OC(COc1ccccc1Cl)CN1CCN(CC(O)COc2ccccc2Cl)CC1 (stereo unspecified)	Lmaj promast 88
CN(C)c1ncc(CN2CCC(CO)(CCCc3ccccc3)CC2)s1	none (no result: Arbovirus inh, Lmaj promast, PKD1 inh)
O=C(NC(=S)N1CCN(C(c2ccccc2)c2ccccc2)CC1)c1ccc(S(=O)(=O)N2CCOCC2)cc1	Lmaj promast 99 | L major 1uM inactive
O=C(CCCOc1ccccc1)Nc1ccc(Cl)cn1	CHOP inhibitor 72
CN(C)S(=O)(=O)c1cccc(NC(=O)COC(=O)CNC(=O)c2cccc([N+](=O)[O-])c2)c1	none (no result: Arbovirus inh, Lmaj promast, PKD1 inh)
